Test results as given in ChEMBL document CHEMBL1142312, “Anti-Plasmodium activity of tetrazolium salts” (Bioorg Med Chem, 2008).
Several values for one entry are separate records, joined by “and”; a condition that tells them apart may be missing. Equal values may be shown once.

Tests used:
[1] = Inhibition of glutathione reduction of nitrotetrazolium blue chloride
[2] = (§1) Toxicity in CHO cells; format: cell-based, Cricetulus griseus; settings: Chinese hamster (Cricetulus griseus), CHO cells
Procedure, shortened: (§2)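 CHO cells grown to 50% confluency in RPMI-1640 with 10% fetal calf serum, 25 mM Hepes and gentamicin. Serial dilutions made from a 10 mg/mL DMSO stock; DMSO-only controls. After 48 h, MTT (10 mg/mL in medium) added for 1 h, then DMSO added and absorbance read at 650 nm. IC50 by non-linear regression of dose–response; mean ± SE of four determinations.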

CHO = experiment: as §1; format: cell-based, Cricetulus griseus; settings: cho
Procedure, shortened: as §2

Plasmodium falciparum = experiment: Antimalarial activity against Plasmodium falciparum in LDH reporter assay; format: functional, organism-based
Procedure, shortened: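 P. falciparum line ItG cultured in O+ human erythrocytes in RPMI-1640 with 10% human serum and 50 μM hypoxanthine. Twofold serial dilutions from 10 mg/mL DMSO stock, 2% hematocrit, 2% parasitemia. Incubated 72 h at 37 °C under 95% N2/3% CO2/2% O2. Parasite LDH assay read at 650 nm after 1 h. IC50 by non-linear regression, mean ± SE of four determinations.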

[3] = Ratio of IC50 for CHO cells to IC50 for Plasmodium falciparum; format: functional

Compound | IC50 [1] | IC50 [2] | IC50 (CHO) | IC50 (Plasmodium falciparum) | Ratio IC50 [3] | IC50 (Plasmodium falciparum; Plasmodium falciparum)
O=S(=O)(O)c1cc(N=C=S)ccc1/C=C/c1ccc(N=C=S)cc1S(=O)(=O)O | 31 µM | – | – | – | – | –
CC(=O)Nc1ccc(/C=C/c2ccc(N=C=S)cc2S(=O)(=O)O)c(S(=O)(=O)O)c1 | 2.7 µM | – | – | – | – | –
O=[N+]([O-])c1ccc(-[n+]2nc(-c3ccccc3)nn2-c2ccccc2)cc1.[Cl-] | – | 16.2 µM | 12 µM | 9.1 µM and 4.5 µM | 1.8 and 2.7 | –
[Cl-].c1ccc(-c2nn(-c3ccccc3)[n+](-c3cccc4ccccc34)n2)cc1 [TETRAZOLIUM VIOLET] | – | 15 µM | – | – | 100 | 0.15 µM
